Assay results reported in ChEMBL document CHEMBL1124553, “Brain-specific chemical delivery systems for beta-lactam antibiotics. In vitro and in vivo studies of some dihydropyridine and dihydroisoquinoline derivatives of benzylpenicillin in rats” (J Med Chem, 1989).

Columns and labels:
Oryctolagus cuniculus [1] = species: Oryctolagus cuniculus; experiment: Pseudo first-order rate constant (K) for disappearance of compound from rabbit 10% brain homogenate; assay type: ADME
Method in brief: (§1)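 Freshly collected whole blood (rat trunk blood; rabbit) or 10% w/v brain homogenate made in pH 7.4 phosphate buffer (μ = 0.15), prewarmed to 37 °C. Compound added from 8 mM DMSO stock to a final 40 μM. Timed 0.3 mL samples were quenched in 8% DMSO/acetonitrile, centrifuged, filtered and analysed by reversed-phase C8 HPLC-UV. K came from linear regression of log peak height versus time; n=3 animal samples.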

[2] = Half-life for disappearance of compound from rat 10% brain homogenate; assay type: ADME
Method in brief: (§2)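 Freshly collected whole blood, or 10% w/v brain homogenate in pH 7.4 phosphate buffer (ionic strength 0.15), was prewarmed to 37 °C. Compound was spiked from an 8 mM DMSO stock to 40 µM final. Timed samples were quenched in 8% DMSO/acetonitrile, centrifuged, filtered and analyzed by reversed-phase C8 HPLC with UV detection. K came from linear regression of log peak height versus time, with t1/2 derived from it. Values are mean ± SE of three determinations in different animal samples.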

Rattus norvegicus = species: Rattus norvegicus; experiment: Pseudo first-order rate constant (K) for disappearance of compound from rat 10% brain homogenate; assay type: ADME; method in brief: as §1
[3] = Half-life for disappearance of compound from rabbit 10% brain homogenate; assay type: ADME, Oryctolagus cuniculus; method in brief: as §2
Canis familiaris = species: Canis familiaris; experiment: Pseudo first-order rate constant (K) for disappearance of compound from dog whole blood; assay type: ADME, organism-based, Canis lupus familiaris; method in brief: as §2
Homo sapiens = species: Homo sapiens; experiment: Pseudo first-order rate constant (K) for disappearance of compound from human whole blood; assay type: ADME, organism-based; method in brief: as §2
[4] = Half-life for disappearance of compound from rabbit whole blood; assay type: ADME, organism-based, Oryctolagus cuniculus; method in brief: as §2
[5] = Half-life for disappearance of compound from human whole blood; assay type: ADME, organism-based; method in brief: as §2
[6] = Half-life for disappearance of compound from dog whole blood; assay type: ADME, organism-based, Canis lupus familiaris; method in brief: as §2
Oryctolagus cuniculus [7] = species: Oryctolagus cuniculus; experiment: Pseudo first-order rate constant (K) for disappearance of compound from rabbit whole blood; assay type: ADME, organism-based; method in brief: as §1

Row | K (Oryctolagus cuniculus [1]) [min⁻¹] | half-life [2] [s] | K (Rattus norvegicus) [min⁻¹] | half-life [3] [s] | K (Canis familiaris) [min⁻¹] | K (Homo sapiens) [min⁻¹] | half-life [4] [s] | half-life [5] [s] | half-life [6] [s] | K (Oryctolagus cuniculus [7]) [min⁻¹] | SMILES
1 | 1.366 | 36 | 0.949 | 30 |  |  |  |  |  |  | C[n+]1cccc(C(=O)OCOC(=O)C2N3C(=O)C(NC(=O)Cc4ccccc4)C3SC2(C)C)c1.[I-] (centres undefined)
2 | 0.166 | 36 | 1.357 | 258 | 0.213 | 0.045 | 48 | 954 | 216 | 0.949 | CN1C=CCC(C(=O)OCOC(=O)C2N3C(=O)C(NC(=O)Cc4ccccc4)C3SC2(C)C)=C1 (centres undefined)
